High-throughput results deposited in PubChem by The Scripps Research Institute Molecular Screening Center.
Compounds with a hit are over-represented: about 1.8% of the library has one in this group of screens.
M4 antag = CHRM4 antagonism in calcium assay. AID 624125. CHO-hM4 cells, ACh EC80, Fluo-8 calcium fluorescence. inhibition, % at 3 µM. P08173. actives 0.73% (n = 360,000);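 active means inhibition above its plate's cutoff, the mean inhibition of sample wells plus 3 SD, cut at about 27% in these data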;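 further: 0% = acetylcholine EC80 with DMSO and 100% = DMSO without agonist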
Target sequence (P08173 whole entry, looked up): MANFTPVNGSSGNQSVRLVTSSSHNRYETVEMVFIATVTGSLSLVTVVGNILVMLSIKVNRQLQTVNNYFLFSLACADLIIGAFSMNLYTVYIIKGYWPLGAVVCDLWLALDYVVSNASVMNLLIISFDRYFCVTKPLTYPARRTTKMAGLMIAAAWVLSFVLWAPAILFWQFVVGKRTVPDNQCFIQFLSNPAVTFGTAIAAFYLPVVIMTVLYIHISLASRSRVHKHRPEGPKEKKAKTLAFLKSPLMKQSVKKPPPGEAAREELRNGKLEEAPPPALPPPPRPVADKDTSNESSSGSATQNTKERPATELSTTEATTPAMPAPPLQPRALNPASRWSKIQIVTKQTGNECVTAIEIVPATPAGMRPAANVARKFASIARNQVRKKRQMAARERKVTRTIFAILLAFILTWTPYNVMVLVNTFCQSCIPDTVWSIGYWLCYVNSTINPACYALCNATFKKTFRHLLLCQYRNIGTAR
M5 ag = agonists of human muscarinic M5 receptor (CHRM5); P08912; CHO-K1 hM5 cells, Fluo-8 calcium fluorescence; 0% DMSO wells, 100% maximal acetylcholine response; activation, % at 3 µM; actives 0.19% (n = 360,000);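 active means activation above the run's mean over test compounds plus 3 SD, cut at about 23% in these data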;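 further: signal is peak over basal fluorescence ratio across the kinetic read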
M4 ag = CHRM4 agonism in calcium assay. activation, % at 3 µM. CHO-K1 hM4/Gqi5, Fluo-8 calcium fluorescence; vehicle 0%, full acetylcholine response 100%. actives 0.14% (n = 360,000). P08173;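 active means activation above the run mean over all test wells plus 3 SD, cut at about 32% in these data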;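 further: peak over basal fluorescence ratio per well then scaled between controls; 0% = DMSO wells and 100% = acetylcholine at EC100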
M4 PAM = positive allosteric modulators of human muscarinic M4 receptor; AID 624126; actives 0.4% (n = 360,000); CHO-K1 hM4/Gqi5, Fluo-8 calcium fluorescence, ACh EC20; 0% = ACh EC20, 100% = maximal ACh; activation, % at 3 µM; P08173;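 active means activation above its plate's cutoff, the mean activation of sample wells plus 3 SD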
M5 antag = antagonists of human muscarinic M5 receptor (CHRM5); P08912; AID 624040; inhibition, % at 3 µM; actives 0.59% (n = 360,000); CHO-hM5 cells, Fluo-8 calcium fluorescence, ACh EC80;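 active means inhibition above a per-plate cutoff, the mean of that plate's test compounds plus 3 SD, cut at about 27% in these data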;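 further: 0% = acetylcholine EC80 with DMSO and 100% = DMSO without agonist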
CHRM5 PAM = potentiates acetylcholine response at human M5 receptor | P08912 | CHO-K1 hM5, Fluo-8 calcium, ACh EC20 PAM; 0% = ACh EC20, 100% = ACh EC100 | AID 624038 | actives 0.3% (n = 360,000) | activation, % at 3 µM;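 active means activation above the run cutoff, the mean activation of all test compounds plus 3 SD, cut at about 18% in these data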
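Measured by: Fluo-8 calcium fluorescence; material: human M5 receptor in CHO-K1 cells; schedule: Post-acetylcholine fluorescence recording 140 s; benchmarks: low control EC20 acetylcholine (0%), high control EC100 acetylcholine (100%); read-out: Max/basal fluorescence ratio as % of EC20–EC100 ACh window; compound: single dose, 3 µM nominal final test concentration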
* hit, by the source's call.

SMILES	M4 antag	M5 ag	M4 ag	M4 PAM	M5 antag	CHRM5 PAM
COCOc1cc(O)c(C(=O)/C=C/c2ccccc2)c(OCOC)c1	-20	2	1	15	5	-1
CCCN(CCC)Cc1c(C(=O)N/N=C/c2ccoc2)nnn1-c1nonc1N	2	-2	1	0	3	6
CC(NC(=O)c1ccccc1NC(=O)CN1CCc2ccccc2C1)c1ccccc1 (centres undefined)	11	3	15	-5	12	-5
Cc1cc(C)cc(-c2nnc(SCC(=O)NCC3CCCO3)o2)c1 (centres undefined)	-3	-3	3	23*	9	-1
Cc1ccc(NS(=O)(=O)c2ccc(C(=O)OCC(=O)Nc3cc(C)on3)cc2)cc1	7	26*	19	-5	4	2
O=C(COC(=O)Cc1cccc(C(F)(F)F)c1)NCc1ccco1	-19	4	0	32*	3	-3
Cc1nc(Cl)sc1C(=O)Nc1cc(F)cc(F)c1	4	6	8	-5	1	1
CC(=O)N1CCc2cc(S(=O)(=O)C(C)CC(=O)Nc3ccc(OC(F)(F)F)cc3)ccc21 (centres undefined)	0	3	11	-6	8	-11
C=C(C)C1CC=C(C)/C(=N/NC(=O)COc2ccc(Cl)cc2)C1 (centres undefined)	-11	-5	1	20*	2	5
Cc1cc(SCC(=O)NCC2CCCO2)nc2ccccc12 (centres undefined)	7	23*	8	-4	3	0
O=C(Nc1ccc2nc(C(F)(F)F)[nH]c2c1)[C@@H]1O[C@H](CO)[C@@H](O)[C@H]1O	-13	1	1	5	-4	4
CC(C)CN(CCNC(=O)CC1Oc2ccccc2NC1=O)CC(C)C (centres undefined)	-6	-4	1	4	-5	2
CN(C)c1ccc(NC(=O)C[n+]2ccccc2)cc1	1	-5	-1	0	8	-3
c1ccc(CC2CCN(C3=Nc4cccc5cccc3c45)CC2)cc1	27*	-13	7	-18	17	-28
Cc1cccc(Nc2nnc(SCC(=O)Nc3cccnc3Cl)s2)c1	2	-1	5	-5	-5	-4
O=C(NCc1cccnc1)c1cc(C2CCCCN2S(=O)(=O)c2ccc(F)cc2F)on1 (centres undefined)	0	-1	4	-4	-4	-3
O=C(Cn1c(=O)oc2cc(S(=O)(=O)N3CCCCCC3)ccc21)NC1CCCCC1	-16	2	2	17*	-7	0
CC[C@H]1C(=O)[C@@H](Cc2ccccc2)[C@@H]2CCN3C(=O)CCC[C@H]1[C@H]23	-13	-3	2	11	3	1
COc1ccc(Oc2cn[nH]c2-c2ccc(O)cc2O)cc1	11	6	6	13	0	2
CC(C)(C)c1ccc(SCCc2ccccn2)cc1	-4	-2	0	-3	6	3
COc1ccc(-c2cn3cccnc3n2)cc1F	8	0	0	1	-5	18*
O=C(COC(=O)c1ccc(Cl)nc1)NCCc1ccc(F)cc1	-13	-1	1	7	-3	7
COc1cccc2sc(Nc3nc(-c4ccccn4)cs3)nc12	37*	-5	9	-9	30*	-36
CCOc1ccc(CN(C(=O)c2cc(=O)c3cc(C)cc(C)c3o2)C2CCS(=O)(=O)C2)cc1 (centres undefined)	3	-1	3	3	9	5
Cc1ccc(S(=O)(=O)N2[C@H](CC(=O)c3cccs3)OC[C@@H]2C)cc1	-8	3	8	-3	-4	1
SMILES	M4 antag	M5 ag	M4 ag	M4 PAM	M5 antag	CHRM5 PAM
CN(C)C1CN(Cc2cn(Cc3ccc(Cl)cc3)nn2)S(=O)(=O)C1 (centres undefined)	-2	1	2	2	11	-3
CN(C(=O)COC(=O)c1ccc2ccccc2n1)C1CCCCC1	2	2	2	25*	0	11
COc1ccc(S(=O)(=O)N2CCCCCC2)cc1C(=O)NCc1ccccc1Cl	-3	0	0	26*	-2	-1
COc1ccc(NC(=O)Cc2nnc(SCC(=O)Nc3nccs3)n2C)cc1	-18	-2	2	-5	-1	9
Cc1cccc(-c2noc(-c3csc([C@@H]4C[C@H](O)[C@@H](CO)O4)n3)n2)c1	-15	1	7	8	29*	-10
CC(=O)[C@@]1(O)Cc2c(O)c3c(c(O)c2[C@H](O[C@H]2C[C@H](N)[C@H](O)[C@H](C)O2)C1)C(=O)c1ccccc1C3=O	10	26*	36*	0	8	-2
CC1CCN(CC[C@H]2CCCN2S(=O)(=O)c2cccc(O)c2)CC1	51*	-1	1	-16	1	-9
COC(=O)[C@]12CCCCC=C1N(CCc1ccc(OC)c(OC)c1)C(=O)[C@H](CC(=O)N1CCC(c3ccccc3)CC1)C2	-1	1	25	-8	28*	-18
O=C(Cc1ccc(NC(=O)C2CCN(C(=O)C3CCC3)CC2)cc1)Nc1cccc(C(=O)N2CCCC2)c1	-1	1	-2	6	-7	11
COC(=O)c1cccc(NC(=S)NCc2ccc(Cl)cc2)c1	6	14	16	-6	13	-9
NC1=NC(=O)CC(C(=O)NCc2ccccc2)S1 (centres undefined)	-16	-5	2	16*	-4	-2
Cc1ccc(OCCN2CCN(c3ncnc4sc(C)c(C)c34)CC2)cc1	21	4	8	-3	32*	-14
c1ccc(C(c2ccccc2)c2noc(CN3CCN(C4CCCC4)CC3)n2)cc1	30*	-11	0	-21	11	-20
CC(=O)c1cccc(CN(C)CC2CCCN(CCc3ccccc3C)C2)c1 (centres undefined)	88*	-23	2	-16	81*	-33
CCCOc1ccccc1OCC(=O)Nc1cccc(S(=O)(=O)NC2=NCCC2)c1	-8	-1	11	2	1	-5
COc1ccc(CCNC(=O)C2CC2)cc1OC	-5	3	0	0	6	0
COc1cc(NC(=O)CN2C(=O)C(c3ccccc3)=NC23CCCCCC3)cc(OC)c1	-3	0	2	21*	-1	4
COc1ccc(C(=O)c2ccccc2)c(OCC(=O)N(C)C)c1	-14	-5	2	23*	-2	-3
Cn1ccnc1C1CCCCN1Cc1nc(Cc2ccccc2F)no1 (centres undefined)	83*	-14	11	-27	22	-34
COc1ccc(N2CCN(CC(=O)NC(=O)NCc3ccco3)CC2)cc1	4	-1	1	3	-2	4
